Assay results from ChEMBL document CHEMBL1140964, “1,8-Naphthyridines VII. New substituted 5-amino[1,2,4]triazolo[4,3-a][1,8]naphthyridine-6-carboxamides and their isosteric analogues, exhibiting notable anti-inflammatory and/or analgesic activities, but no acute gastrolesivity” (Eur J Med Chem, 2008).

What was measured:
Mus musculus [1] = assay: Antinociceptive activity in Swiss mouse assessed as inhibition of acetic acid-induced writhing response at 100 mg/kg, po dose administered 1 hr before acetic acid challenge measured for 30 mins; assay type: functional
In short: (§1)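 Swiss mice (25–35 g, either sex), fasted overnight, received compound orally in 0.5% methylcellulose or vehicle, with 8–10 per group. Testing started at 100 mg/kg with successive twofold dose reductions. Writhes were counted for 30 min after acetic acid injection. Percent inhibition of the writhing response was calculated versus vehicle controls (Student's t-test).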

Rattus norvegicus [2] = assay: Antiinflammatory activity against carrageenan-induced paw edema in Wistar rat at 100 mg/kg, po dose administered 1 hr before carrageenan challenge assessed after 3 hrs; assay type: functional
In short: (§2)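 Wistar rats (250–300 g, either sex), fasted overnight, dosed by oral gavage with the compound suspended in 0.5% methylcellulose. Controls received vehicle alone, with 8–10 animals per group. Dosing started at 100 mg/kg and was halved stepwise. Carrageenan (1%, 0.1 mL) was injected subplantar 1 h post-dose. Paw volume was measured by plethysmometer immediately and at 3 h, and % inhibition of swelling was calculated versus controls (Student's t-test).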

Mus musculus [3] = assay: Antinociceptive activity in Swiss mouse assessed as inhibition of acetic acid-induced writhing response at 25 mg/kg, po dose administered 1 hr before acetic acid challenge measured for 30 mins; assay type: functional; in short: as §1
Mus musculus [4] = assay: Sedative activity in Swiss mouse assessed as inhibition of spontaneous locomotor activity at 100 mg/kg, po dose measured for every 5 mins during 60 to 90 mins; assay type: organism-based; design: dose 100 mg/kg, route oral
In short: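 Fasted Swiss mice (25–35 g, either sex) were given compound orally in 0.5% methylcellulose or vehicle. Each mouse was placed alone in a photobeam-type activity cage, with counts recorded every 5 min for 90 min. Pulses from the final 30 min were scored, with testing run 9:00–13:00. Percent inhibition was calculated versus controls (Student's t-test).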

Mus musculus [5] = assay: Antinociceptive activity in Swiss mouse assessed as inhibition of acetic acid-induced writhing response at 50 mg/kg, po dose administered 1 hr before acetic acid challenge measured for 30 mins; assay type: functional; in short: as §1
Rattus norvegicus [6] = assay: Antiinflammatory activity against carrageenan-induced paw edema in Wistar rat at 12.5 mg/kg, po dose administered 1 hr before carrageenan challenge assessed after 3 hrs; assay type: functional; in short: as §2
Rattus norvegicus [7] = assay: Antiinflammatory activity against carrageenan-induced paw edema in Wistar rat at 25 mg/kg, po dose administered 1 hr before carrageenan challenge assessed after 3 hrs; assay type: functional; in short: as §2
Rattus norvegicus [8] = assay: Antiinflammatory activity against carrageenan-induced paw edema in Wistar rat at 50 mg/kg, po dose administered 1 hr before carrageenan challenge assessed after 3 hrs; assay type: functional; in short: as §2
Rattus norvegicus [9] = assay: Antiinflammatory activity against carrageenan-induced paw edema in Wistar rat at 6.25 mg/kg, po dose administered 1 hr before carrageenan challenge assessed after 3 hrs; assay type: functional; in short: as §2

SMILES	inhibition in vivo at 100 mg/kg (Mus musculus [1]) [%]	inhibition in vivo at 100 mg/kg (Rattus norvegicus [2]) [%]	inhibition in vivo at 25 mg/kg (Mus musculus [3]) [%]	inhibition at 100 mg/kg (Mus musculus [4]) [%]	inhibition in vivo at 50 mg/kg (Mus musculus [5]) [%]	inhibition in vivo at 12.5 mg/kg (Rattus norvegicus [6]) [%]	inhibition in vivo at 25 mg/kg (Rattus norvegicus [7]) [%]	inhibition in vivo at 50 mg/kg (Rattus norvegicus [8]) [%]	inhibition in vivo at 6.25 mg/kg (Rattus norvegicus [9]) [%]
CC(C)c1nnc2c(C(=O)N3CCCC3)c(N3CCN(C)CC3)c3cccnc3n12	100	0	–	–	–	–	–	–	–
CCN(CC)C(=O)c1c(N2CCN(C)CC2)c2cccnc2n2cnnc12	14	0	–	–	–	–	–	–	–
CC(C)CNc1c(C(=O)N2CCCC2)c2nnc(C(C)C)n2c2ncccc12	60	0	29	5	64	–	–	–	–
CCN(CC)C(=O)c1c(NN2CCN(C)CC2)c2cccnc2n2c(C(C)C)nnc12	17	0	–	–	–	–	–	–	–
CCN(CC)C(=O)c1c(NCC(OC)OC)c2cccnc2n2c(C(C)C)nnc12	47	0	–	0	8	–	–	–	–
CCNC(=O)c1c(N2CCN(C)CC2)c2cccnc2n2c(C(C)C)nnc12	79	0	–	80	24	–	–	–	–
CCN(CC)C(=O)c1c(OC2CCN(C)CC2)c2cccnc2n2c(C(C)C)nnc12	87	18	–	65	35	–	–	–	–
CCNc1c(C(=O)N(CC)CC)c2nnc(C(C)C)n2c2ccccc12	91	42	12	39	43	6	24	43	–
CCN(CC)C(=O)c1c(NCC(C)C)c2ccccc2n2c(C(C)C)nnc12	88	0	–	14	29	–	–	–	–
CCCCOc1c(C(=O)N(CC)CC)c2nnc(C(C)C)n2c2ncccc12	40	3	–	76	14	–	–	–	–
CCN(CC)C(=O)c1c(OC(C)C)c2cccnc2n2c(C(C)C)nnc12	11	24	–	–	–	–	–	0	–
CCN(CC)C(=O)c1c(OCC(C)C)c2cccnc2n2c(C(C)C)nnc12	26	0	–	–	–	–	–	–	–
CCN(CC)C(=O)c1c(N2CCN(C)CC2)c2ccccc2n2cnnc12	55	0	28	0	58	–	–	–	–
CCOc1c(C(=O)N(CC)CC)c2nnc(C(C)C)n2c2ncccc12	22	10	–	–	–	–	–	–	–
CCN(CC)C(=O)c1c(N2CCN(C)CC2)c2cccnc2n2c(-c3ccccc3)nnc12	100	0	15	72	62	–	–	–	–
CCc1nnc2c(C(=O)N(CC)CC)c(NCCC(C)C)c3cccnc3n12	98	41	15	95	75	29	43	41	0
CCN(CC)C(=O)c1c(OC2CCN(C)CC2)c2cccnc2n2cnnc12	45	0	–	55	20	–	–	–	–
